According to ChEMBL document CHEMBL1154894, “Paltolides A--C, anabaenopeptin-type peptides from the palau sponge Theonella swinhoei” (J Nat Prod, 2010):
Active and inactive are the calls of the source. The rule behind the calls is not given here. Numbered stars: 1 amine (or outer) side, 2 acyl side, 3 side chain; on linkers, the order of the positions; unused ones are H or OH. Bridge positions count the residues as written; N and C are the ends. Square brackets hold non-standard residues; d marks the D form. Peptide text beside a SMILES is read from it. X1 = O=C([C@H](Cc1c[nH]c2cc(Cl)c(O)cc12)N[*:1])[*:2]; NMeL = CN[C@@H](CC(C)C)C(=O)O; CO = O=C([*:1])[*:2]

Experiments:
HCT-116 = test: Cytotoxicity against human HCT116 cells assessed as cell viability up to 100 ug/ml after 72 hrs by MTT assay; type: functional, cell-based
Method in brief: (§1)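 MTT viability kit assay. Cells seeded at 2 × 10^4 per well and left to adhere 18 h. Exposed to compound for 24 h, then medium replaced or diluted 3-fold with fresh growth medium. Incubated a further 48 h before MTT read-out at A570. At least two separate experiments, each in duplicate.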

[1] = Cytotoxicity against african green monkey BSC1 cells assessed as cell viability up to 100 ug/ml after 72 hrs by MTT assay; type: cell-based; conditions: chlorocebus aethiops, bsc-1, 72 h; method in brief: as §1
TZM = test: Cytotoxicity against human TZM-bl cells assessed as cell viability up to 100 ug/ml after 72 hrs by MTT assay; type: functional, cell-based; method in brief: as §1
[2] = test system: Human immunodeficiency virus 1; test: Antiviral activity against HIV1 expressing SF162 envelope assessed as inhibition of viral entry in human TZM-bl cells up to 100 ug/ml after 48 hrs by luciferase reporter gene assay; type: functional, organism-based
Method in brief: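 Single-round HIV-1 neutralization in TZM-BL cells using virus pseudotyped with SF162 Envelope, under previously published conditions. At least two separate experiments, each run in duplicate.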

| SMILES | Activity (HCT-116) | Activity [1] | Activity (TZM) | Activity [2] |
| --- | --- | --- | --- | --- |
| CC(C)C[C@@H]1NC(=O)[C@H](C)NC(=O)[C@H](NC(=O)N[C@@H](CCCNC(=N)N)C(=O)O)CCCCNC(=O)[C@H](Cc2c[nH]c3ccccc23)NC(=O)[C@H](CC(C)C)NC1=O [PALTOLIDE A] | inactive | Not Active | inactive | inactive |
| CC(C)C[C@@H]1NC(=O)[C@H](C)NC(=O)[C@H](NC(=O)N[C@@H](CCCNC(=N)N)C(=O)O)CCCCNC(=O)[C@H](Cc2c[nH]c3cc(Br)ccc23)NC(=O)[C@H](CC(C)C)N(C)C1=O [PALTOLIDE C] | inactive | Not Active | inactive | inactive |
| CC(C)C[C@@H]1NC(=O)[C@H](C)NC(=O)[C@H](NC(=O)N[C@@H](CCCNC(=N)N)C(=O)O)CCCCNC(=O)[C@H](Cc2c[nH]c3ccc(O)cc23)NC(=O)[C@H](CC(C)C)N(C)C1=O [PALTOLIDE B] | inactive | Not Active | inactive | inactive |
| CC(C)C[C@@H]1NC(=O)[C@H](C)NC(=O)[C@H](NC(=O)N[C@@H](CCCNC(=N)N)C(=O)O)CCCCNC(=O)[C@H](Cc2c[nH]c3cc(Cl)c(O)cc23)NC(=O)[C@H](CC(C)C)N(C)C1=O ({Arg-CO}-[dK]AL[NMeL][X1]; lactam 1-C) | inactive | Not Active | inactive | inactive |
